# Source: PubChem
# Hits are enriched below; roughly 3.7% of the tested compounds scored in any of these assays.
# core dimer inh: blocks dimerization of HCV core protein; TR-FRET GST/Flag-core106 dimerization, 1536-well; inhibition, % at 5 µM; 0.33% of 300,000 active; AID 1899;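 active means inhibition above the mean of all tested compounds plus 3 SD, set per screening campaign, cut at about 45% in these data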
#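 System – GST-tagged and Flag-tagged HCV core protein residues 1-106 · Repeats – one well for each compound · Technique – TR-FRET 671 and 617 nm emission · Doses – one concentration, 5 µM, in 0.5% DMSO · Times – 4 h, 22.5 °C incubation · Also added – Eu donor and XL665 acceptor anti-tag antibodies · Measure – percent inhibition of core106 dimerization signal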
# TAAR1 antagonist: antagonists of human TAAR1; 1.5% of 360,000 active; inhibition, % at 3 µM; Q96RJ0; CHO RD-HGA16 TAAR1, Fluo-8 calcium fluorescence, antagonist;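 active means inhibition above a per-plate cutoff, the mean inhibition of test compounds on that plate plus 3 SD, cut at about 49% in these data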;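 further: 0% = DMSO plus EC80 beta-PEA response and 100% = DMSO alone without agonist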
# Target sequence (Q96RJ0 whole entry, looked up): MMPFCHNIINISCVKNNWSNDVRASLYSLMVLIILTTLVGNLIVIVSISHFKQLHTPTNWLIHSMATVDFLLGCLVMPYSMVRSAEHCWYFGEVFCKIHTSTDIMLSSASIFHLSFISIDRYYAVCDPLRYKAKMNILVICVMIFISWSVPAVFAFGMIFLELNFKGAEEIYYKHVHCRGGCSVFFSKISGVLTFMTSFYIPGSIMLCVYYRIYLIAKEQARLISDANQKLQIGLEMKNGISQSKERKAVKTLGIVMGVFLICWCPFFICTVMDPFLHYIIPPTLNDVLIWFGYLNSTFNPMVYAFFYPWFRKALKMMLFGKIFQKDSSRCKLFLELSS
#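 Assay system: CHO-derived RD-HGA16 cells stably expressing human TAAR1 plus Gα16. Timing: 140 s kinetic read after compound, 140 s after agonist. Technique: kinetic Fluo-8 calcium fluorescence measurement. Measure: % inhibition of agonist calcium response.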
# rCAG RNA binder: molecules binding r(CAG) RNA repeats; r(CAG) RNA repeat, TO-PRO-1 dye displacement fluorescence; 1.3% of 370,000 active; inhibition, % at 3 µM;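 active means inhibition above the plate cutoff, the mean of all test compounds on that plate plus 3 SD, cut at about 35% in these data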;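 further: 0% = DMSO alone and 100% = 100 µM mitoxantrone as full dye displacement; higher means more dye released from RNA so lower well fluorescence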
# NS3 helicase inh: HCV NS3 helicase inhibition; NS3 helicase DNA unwinding, Cy5 molecular beacon fluorescence; inhibition, % at 10.9 µM; 0.56% of 290,000 active;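 active means inhibition above the mean of all tested compounds plus 3 SD, set per campaign, cut at about 35% in these data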;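 further: 0% = DMSO wells and 100% = thioflavine S control wells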
#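 System: Hepatitis C virus NS3 helicase domain fragment enzyme | Reagent: Annealed dual-labelled DNA beacon duplex, ATP-started | Compound dosing: 10.9 µM single point, 0.8% DMSO | Incubation: 1 h reaction at 25 °C, ATP-initiated | Technique: Cy5 fluorescence | Evaluation: Percent inhibition from t60/t0 fluorescence ratio | Benchmarks: Low DMSO, high thioflavine S at 110 µM | Replication: Singlicate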
# TAAR1 ag: agonists of human TAAR1. Q96RJ0. CHO RD-HGA16 TAAR1, Fluo-8 calcium fluorescence; vehicle wells 0%, saturating PEA agonist 100%. activation, % at 3 µM. 0.99% of 360,000 active;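 active means activation above the mean activation of all test compounds in the run plus 3 SD, cut at about 38% in these data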
#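 test system = CHO RD-HGA16 cells carrying human TAAR1 plus Gα16 | schedule = 17-24 h seeding, 75 min 37 °C dye, 30 min RT | compound dosing = 3 µM single concentration | control set = DMSO and PEA EC100 | replicates = n 1 | signal = Fluo-8 fluorescence, 5 s baseline then 140 s kinetic read | measure = percent activation vs PEA EC100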
# NS3 helicase cf: HCV NS3 helicase inhibition, confirmation assay; shares compounds with NS3 helicase inh; NS3 helicase DNA unwinding, Cy5 molecular beacon fluorescence; inhibition, % at 10.9 µM; 31% of 1,600 active; AID 1943;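 active means inhibition above the mean of all tested compounds plus 3 SD, cutoff set per campaign, cut at about 36% in these data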
# FID counter trip: displaces DNA intercalator in HCV helicase counter-screen; shares compounds with NS3 helicase inh; DNA fluorescent intercalator displacement, fluorescence; inhibition, % at 7.9 µM; 4% of 1,600 active; AID 1945; in the data active means inhibition above about 37%;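 further: 0% = vehicle and 100% = reference compound; higher means more displacement of ethidium bromide from the DNA hairpin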
# DNA FID DR: counter-screen for HCV NS3 helicase inhibitors: DNA intercalator displacement dose response. shares compounds with NS3 helicase inh. IC50, µM. fluorescent intercalator displacement from DNA, fluorescence. 120 tested, under 10 active. AID 2172; call rule not given here
# TAAR1 ag confirm: confirmation of human TAAR1 agonists; shares compounds with TAAR1 ag; CHO RD-HGA16 TAAR1, Fluo-8 calcium fluorescence; scaled: DMSO 0%, maximal phenethylamine 100%; activation, % at 3 µM; 82% of 2,400 active; AID 651783;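 active means activation above a cutoff set at the run's mean compound activation plus 3 SD, cut at about 39% in these data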
# Ga16 nonsel ag: nonselective agonist in parental cells, TAAR1 agonist counter-screen; CHO-Ga16 parental, Fluo-8 calcium fluorescence; normalized to maximal ATP response, DMSO zero; activation, % at 3 µM; shares compounds with TAAR1 ag; 50% of 2,400 active;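 active means activation above the run cutoff, the mean activation over all tested wells plus 3 SD, cut at about 12% in these data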;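 further: 0% = DMSO wells and 100% = maximal ATP response on the peak over basal ratio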
# TAAR1 desensitize: TAAR1 response desensitization, agonist counter-screen. shares compounds with TAAR1 ag. CHO RD-HGA16 hTAAR1, Fluo-8 calcium, beta-PEA response inhibition. inhibition, % at 3 µM. 46% of 2,400 active. AID 651951;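 active means inhibition above the run cutoff, the mean inhibition of all test compounds plus 3 SD, cut at about 49% in these data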;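 further: beta-PEA stimulus applied at its EC80; loss of beta-PEA calcium signal after compound pretreatment read as receptor desensitization; 0% = DMSO with beta-PEA at EC80 and 100% = DMSO alone without agonist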
# Ga16 nonsel ant: nonselective Ga16 antagonism, counter-screen; shares compounds with TAAR1 ag; CHO-Ga16 ATP-induced calcium, Fluo-8 fluorescence; inhibition, % at 3 µM; 39% of 2,400 active;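 active means inhibition above the plate's mean compound inhibition plus 3 SD, computed per plate, cut at about 22% in these data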;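 further: 0% = EC80 ATP with DMSO and 100% = DMSO wells without ATP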
# rCAG binder conf: r(CAG) RNA repeat binding, confirmation; 70% of 4,300 active; shares compounds with rCAG RNA binder; inhibition, % at 3 µM; AID 652065; TO-PRO-1 dye displacement fluorescence;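 active means inhibition above a per-plate cutoff, the mean inhibition of sample wells plus 3 SD, cut at about 35% in these data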;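 further: loss of TO-PRO-1 fluorescence as compound displaces dye from 1x1 AA loop RNA; 0% = DMSO only wells and 100% = 100 µM mitoxantrone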
# dCAG dye counter: disrupts DNA CAG TO-PRO-1 complex, flagging rCAG hits. shares compounds with rCAG RNA binder. d(CAG) DNA oligo TO-PRO-1 dye displacement, fluorescence. inhibition, % at 3 µM. 94% of 4,300 active;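 active means inhibition above its plate's cutoff, the mean test-well inhibition plus 3 SD, cut at about 4.8% in these data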;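 further: 0% = DNA dye mix with DMSO and 100% = 100 µM mitoxantrone; hits displace the dye from DNA and so lower well fluorescence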
# Numbers without * were called inactive; · = no result given.
SMILES,core dimer inh,TAAR1 antagonist,rCAG RNA binder,NS3 helicase inh,TAAR1 ag,NS3 helicase cf,FID counter trip,rCAG binder conf,dCAG dye counter,others
CCOc1cc(/C=C2\SC(=Nc3ccc(CC)cc3)NC2=O)ccc1OCC(=O)O,17,0,71*,46*,5,69*,7,47*,14*,
Cc1cc(/C=C2\SC(=S)NC2=O)c(C)n1-c1ccc(O)cc1,-10,-41,49*,45*,24,19,13,42*,14*,
O=[N+]([O-])c1ccc(/C=N/Nc2nc(NCc3ccccc3)nc(N3CCOCC3)n2)cc1,6,-1,-3,1,2,·,·,·,·,
Cc1cccc(N2C(=O)C(O)=C(C(=O)c3cccs3)C2c2ccc(C(C)C)cc2)n1 (configuration not stated),20,26,48*,55*,69*,78*,-10,39*,11*,DNA FID DR=>79;TAAR1 ag confirm=80*;Ga16 nonsel ag=67*;TAAR1 desensitize=51*;Ga16 nonsel ant=33*
COCCn1c(=NC(=O)c2cc(-c3cccs3)nc3ccccc23)sc2cc(S(N)(=O)=O)ccc21,-31,31,36*,64*,4,-3,0,39*,19*,
Cc1cc(N2C(=O)C(O)=C(C(=O)c3ccco3)C2c2cccc(Oc3ccccc3)c2)no1 (configuration not stated),6,-39,58*,66*,2,116*,2,59*,21*,DNA FID DR=>79
COC(=O)[C@]12C[C@H](CC(=O)N3CCSCC3)C(=O)N(Cc3ccccc3)C1=C[C@H](C(C)(C)C)O[C@@H]2C,·,-30,-1,·,-2,·,·,·,·,
O=C(C1=C(O)C(=O)N(CCc2ccccc2)C1c1ccncc1)c1cc2ccccc2o1 (configuration not stated),17,2,17,39*,44*,13,-28,·,·,TAAR1 ag confirm=54*;Ga16 nonsel ag=1;TAAR1 desensitize=1;Ga16 nonsel ant=4
COC(=O)[C@]12C[C@H](CC(=O)N3CCSCC3)C(=O)N(CCc3ccc(OC)c(OC)c3)C1=C[C@H](C1CCCC1)O[C@@H]2C,·,·,4,·,·,·,·,·,·,
Cc1c(Cl)cccc1NC(=O)CSc1sc2c(O)cc(=O)[nH]c2c1C#N,8,-11,39*,37*,-1,-9,8,16,5.8*,
CNc1ccc(Br)cc(C(=O)/C=C/c2cccc(OC)c2)c1=O,14,34,36*,44*,22,54*,15,37*,16*,DNA FID DR=>79
COc1cc(/C=C2/SC(=S)N(Cc3ccccc3)C2=O)ccc1OCC(=O)O,37,-5,72*,37*,9,35,32,86*,55*,
N=C1/C(=C\c2ccc(-c3cccc(Cl)c3)o2)C(=O)N=C2SC=C(c3ccccc3)N12,41,6,65*,46*,0,80*,17,66*,41*,
Nc1c(C(=O)Nc2ccc(Br)cc2)sc2nc(-c3ccco3)ccc12,34,30,51*,69*,7,28,5,37*,20*,
NS(=O)(=O)c1cc(C(=O)NC2CCSc3ccccc32)ccc1Cl (configuration not stated),32,5,80*,84*,1,74*,2,81*,49*,
CC(C)c1[nH]nc2c1C(c1cccc(C(F)(F)F)c1)N(Cc1ccccc1)C2=O (configuration not stated),·,-19,0,·,6,·,·,·,·,
CCOc1ccc(C(=O)Nc2nnc(S(=O)(=O)N(C)Cc3ccco3)s2)cc1,2,-7,36*,57*,0,2,-5,37*,11*,
Cc1[nH]c2ccccc2c1/C=N/Nc1nc(Nc2ccccc2)nc(N2CCOCC2)n1,-9,24,12,-87,13,·,·,·,·,
O=C(CSc1nnc(-c2ccccc2)o1)c1nnc(-c2ccccc2)o1,29,9,24,31,6,·,·,·,·,
Cc1ccc(C2=NC(=O)/C(=C/c3cc(O)c(O)c(Br)c3)S2)cc1,·,9,84*,53*,6,-17,6,86*,52*,
CCOC(=O)[C@]12CCCC=C1N(CCCOC)C(=O)[C@@H]2CC(=O)N1CCSCC1,·,·,2,·,·,·,·,·,·,
CCOc1ccc(-n2c(SCC(=O)Nc3cc(C)c(NC(=O)c4ccccc4)cc3OC)nnc2-c2ccncc2)cc1,·,·,10,·,·,·,·,·,·,
CCc1sc(C(C2C(=O)CC(C)(C)CC2=O)C2C(=O)CC(C)(C)CC2=O)cc1[N+](=O)[O-],17,-2,37*,59*,36,68*,-19,23,6.4*,
Cc1cc(C)nc(OC(C(=O)O)C(OCc2ccccc2)(c2ccccc2)c2ccccc2)n1 (configuration not stated),-14,2,29,37*,113*,74*,-40,·,·,TAAR1 ag confirm=136*;Ga16 nonsel ag=58*;TAAR1 desensitize=9;Ga16 nonsel ant=-7
COc1ccc(-c2cc(C(=O)OC(C)C(=O)Nc3c(C)n(C)n(-c4ccccc4)c3=O)c3ccccc3n2)cc1 (configuration not stated),4,3,2,-9,6,·,·,·,·,
CCOC(=O)[C@]12CCCCC/C=C\1N(CCc1ccc(Cl)cc1)C(=O)[C@H]2CC(=O)N1CCN(C(=O)C2CC2)CC1,·,·,1,·,·,·,·,·,·,
